Columns and labels:
[1] = test system: L1210; assay: Antitumor activity was determined against the ip implanted L1210 leukemia in mice by range in survival days at 300 mg/kg (treatment of 1qd schedule) dosage; Range is 14->45; assay type: functional, Mus musculus; details: route intraperitoneal
In short: (§1)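 DBA/2J mice, 23-28 g, in groups of 6, were inoculated ip with 1×10^6 L1210 cells on day 0. Dosing was ip starting 24 h later on the stated daily schedules. Conjugates were given as sonicated solutions and reference prodrugs as suspensions in 0.9% NaCl with 0.5% Tween-80. Mice were observed daily until death or 45 days. Median survival T/C was calculated from survivors per NCI protocols.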

[2] = test system: L1210; assay: Antitumor activity against ic implanted L1210 lymphoid leukemia in mice expressed as active dose range (1 qd treatment schedule) required to produce increase in life span by >25% was determined; Range is 200-400; assay type: functional, Mus musculus
In short: (§2)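 DBA/2J mice, groups of 6 (26-32 g), got 1 × 10^5 L1210 cells ic on day 0. Dosing was ip starting 24 h later, as a sonicated solution or suspension in 0.9% NaCl with 0.5% Tween-80, over a wide dose range. Mice were followed daily until death. Median survival T/C was taken from survivors per NCI protocols, and ILS = (T/C − 1) × 100. Active range means doses giving ILS ≥25%; optimal dose means greatest ILS.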

[3] = test system: L1210; assay: Antitumor activity was determined against the ip implanted L1210 leukemia in mice by percent increase in life span at 300 mg/kg (treatment of 1qd schedule) dosage; assay type: functional, Mus musculus; details: route intraperitoneal
In short: (§3)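 DBA/2J mice in groups of 6 (wt 23-28 g) were inoculated ip with 1×10^6 L1210 cells on day 0. Dosing was ip from 24 h, in 0.9% NaCl with 0.5% Tween-80 (conjugates sonicated), across a range of doses. Mice were observed daily until death or 45 days. Median T/C was computed from survivors per NCI protocols, and ILS = (T/C − 1)×100.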

[4] = test system: L1210; assay: Antitumor activity was determined against the ic implanted L1210 lymphoid leukemia in mice by percent median survival rate (treated/control) at 300 mg/kg (1 qd treatment schedule) dosage; 21.0/7.0; assay type: functional, Mus musculus
[5] = test system: L1210; assay: Antitumor activity was determined against the ic implanted L1210 lymphoid leukemia in mice by percent increase in life span at 80 mg/kg (1-5qd treatment schedule) dosage; assay type: functional, Mus musculus; in short: as §2
[6] = test system: L1210; assay: Antitumor activity against ip implanted L1210 leukemia in mice expressed as active dose range (1-5qd treatment schedule) required to produce increase in life span by >25% was determined; Range is 5-350; assay type: functional, Mus musculus
In short: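 DBA/2J mice, groups of 6 (23-28 g), were inoculated ip with 1 × 10^6 L1210 cells on day 0. Dosing was ip from 24 h, in 0.9% NaCl with 0.5% Tween-80 (sonicated solution or suspension). Mice were observed daily until death or day 45. Median survival T/C followed NCI protocols, and ILS = (T/C − 1) × 100. Active range means doses giving ILS ≥25%; optimal dose means greatest ILS.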

[7] = test system: L1210; assay: Antitumor activity was determined against the ic implanted L1210 lymphoid leukemia in mice by percent increase in life span at 300 mg/kg (treatment of 1-5qd schedule) dosage; assay type: functional, Mus musculus; in short: as §2
[8] = test system: L1210; assay: Antitumor activity was determined against the ic implanted L1210 lymphoid leukemia in mice by range in survival days at 100 mg/kg (treatment of 1-9qd schedule) dosage; Range is 11-18; assay type: functional, Mus musculus
[9] = test system: L1210; assay: Antitumor activity against ic implanted L1210 lymphoid leukemia in mice expressed as active dose range (1, 5, 9qd treatment schedule) required to produce increase in life span by >25% was determined; Range is 100-167; assay type: functional, Mus musculus; in short: as §2
[10] = test system: L1210; assay: Antitumor activity was determined against the ic implanted L1210 lymphoid leukemia in mice by change in […] at 167 mg/kg (treatment of 1, 5, 9qd schedule) dosage; assay type: functional, Mus musculus
In short: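 DBA/2J mice, 6 per group (wt 26-32 g), inoculated ic with 1×10^5 L1210 cells on day 0. Dosing ip began 24 h after inoculation, with a sonicated solution or suspension in 0.9% NaCl containing 0.5% Tween-80, given over a range of doses. Animals were followed daily until death. Body weight change, median survival T/C, and %ILS = (T/C − 1) × 100 were computed from survivors per NCI protocols.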

[11] = test system: P388; assay: Antitumor activity was determined against the ip implanted P388 leukemia in mice by percent increase in life span at 300 mg/kg (treatment of 1qd schedule) dosage; details: route intraperitoneal
[12] = test system: P388; assay: Antitumor activity against ip implanted P388 leukemia in mice expressed as active dose range (1 qd treatment schedule) required to produce increase in life span by >25% was determined; Range is 300-500; assay type: functional, Mus musculus
In short: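 P388 leukemia: 1 × 10^6 cells were given ip on day 0 to DBA/2J mice, groups of 6 (23-33 g). Treatment was ip from 24 h after inoculation, vehicle 0.9% NaCl with 0.5% Tween-80. Mice were observed daily until death or 45 days. Median survival T/C was calculated from survivors per NCI protocols, and ILS = (T/C − 1) × 100. Active range means doses giving ILS ≥25%; optimal dose means greatest ILS.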

[13] = test system: L1210; assay: Antitumor activity was determined against the ic implanted L1210 lymphoid leukemia in mice by percent increase in life span at 500 mg/kg (treatment of 1qd schedule) dosage
[14] = test system: L1210; assay: Antitumor activity against ic implanted L1210 lymphoid leukemia in mice expressed as active dose range (1 qd treatment schedule) required to produce increase in life span by >25% was determined; Range is 200-500
[15] = test system: L1210; assay: Antitumor activity was determined against the ip implanted L1210 leukemia in mice by range in survival days at 400 mg/kg (treatment of 1qd schedule) dosage; Range is 15-29; assay type: functional, Mus musculus; details: route intraperitoneal; in short: as §1
[16] = test system: P388; assay: Antitumor activity was determined against the ip implanted P388 leukemia in mice by percent median survival rate (treated/control) at 500 mg/kg (treatment of 1qd schedule) dosage; >45.0/11.0; assay type: functional, Mus musculus; details: route intraperitoneal
[17] = test system: P388; assay: Antitumor activity was determined against the ip implanted P388 leukemia in mice by change in […] at 67 mg/kg (treatment of 1,5,9qd schedule) dosage; assay type: functional, Mus musculus; details: route intraperitoneal
In short: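 P388 leukemia, 1×10^6 cells implanted ip on day 0 into DBA/2J mice, groups of 6 (wt 23-33 g). Dosing ip started 24 h post-inoculation, vehicle 0.9% NaCl containing 0.5% Tween-80. Animals were observed daily until death or 45 days. Outputs were weight change, median survival T/C from survivors per NCI protocols, and %ILS = (T/C − 1) × 100.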

[18] = test system: L1210; assay: Antitumor activity was determined against the ip implanted L1210 leukemia in mice by percent median survival rate (treated/control) at 400 mg/kg (treatment of 1qd schedule) dosage; 25.0/7.0; assay type: functional, Mus musculus; details: route intraperitoneal; in short: as §1
[19] = test system: L1210; assay: Antitumor activity was determined against the ip implanted L1210 leukemia in mice by 45-day survivors in mice at 100 mg/kg (treatment of 1-5qd schedule) dosage; assay type: functional, Mus musculus; details: route intraperitoneal; in short: as §3

CCCCCCCCCCCCCCCC(=O)OC[C@H](COP(=O)(O)OP(=O)(O)OC[C@H]1O[C@@H](n2ccc(N)nc2=O)[C@@H](O)[C@@H]1O)OC(=O)CCCCCCCCCCCCCCC
Range [1]: 14
Active dose range [2]: 200 mg/kg/day
ILS [3]: 215
median survival time [4]: 21 days
ILS [5]: 175

Nc1ccn([C@@H]2O[C@H](CO)[C@@H](O)[C@@H]2O)c(=O)n1 [CYTARABINE]
Active dose range [6]: 5 mg/kg/day
ILS [7]: 129
Range [8]: 11

CCCCCCCCCCCCCCCCOCC(COP(=O)(O)OP(=O)(O)OC[C@H]1O[C@@H](n2ccc(N)nc2=O)[C@@H](O)[C@@H]1O)OC(=O)CCCCCCCCCCCCCCC (mixture of isomers)
Active dose range [9]: 100 mg/kg/day
Weight change [10]: -1.15 g mouse-1
ILS [11]: >309
Active dose range [12]: 300 mg/kg/day
ILS [13]: 229
Active dose range [14]: 200 mg/kg/day

CCCCCCCCCCCCCCCCCCOCC(COP(=O)(O)OP(=O)(O)OC[C@H]1O[C@@H](n2ccc(N)nc2=O)[C@@H](O)[C@@H]1O)OC(=O)CCCCCCCCCCCCCCC (mixture of isomers)
Range [15]: 15
T/C [16]: >45%
Weight change [17]: 0.63 g mouse-1
T/C [18]: 25%
Survivors [19]: 0
